Measurements as given in PMC6690187 (Cancer chemotherapy and pharmacology, 2012).

Tests used:
[1] = S9 metabolism, human hepatic S9 fractions; assay type: in vitro ADME; details: human S9 1 mg/ml, 10 μM, within an hour of incubation, 37°C
mouse plasma proteins = test: Binding to mouse plasma proteins; assay type: in vitro ADME; details: 37°C 1 h
Method in brief: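 Test compound added to mouse plasma at 0.1, 1.0 and 10 μM and held at 37°C for 1 h; methanol replaced plasma in controls. Samples were centrifuged through 30 kDa ultrafiltration units at 2,000×g until dry. Filtrate (free, F) and unfiltered solution (total, T) were each measured in triplicate by HPLC-UV at 308 nm. Filter-bound amount (X) was included: % bound = [(T–F–X)/T] × 100.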

[2] = Pharmacokinetic studies in nude mice; assay type: in vivo, female athymic nude mice; details: for intact compound in plasma / time to highest plasma concentration: solution formulation
Method in brief: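 Female athymic nude mice (~25 g) received a solution formulation (PEG400/EtOH/Tween 80/D5W) at 20 mg/kg i.v., 50 mg/kg i.p. or 100 mg/kg p.o. Others received a suspension (0.05% Tween 80/saline) at 15 mg/kg i.p. or 100 mg/kg p.o. Heparinized retro-orbital blood was taken from 5 min to 24 h (i.v.) or 10 min to 48 h, with ≥3 samples per time point. Plasma was extracted with acetonitrile and measured by HPLC-UV.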

[3] = S9 metabolism, rat hepatic S9 fractions; assay type: in vitro ADME; details: rat S9 1 mg/ml, 10 μM, within an hour of incubation, 37°C
[4] = Urinary and fecal excretion after i.v. injection; assay type: in vivo, mice; details: i.v. injection 20 mg/kg, first 48 h, parent compound
Method in brief: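 Female nude mice dosed i.v. (20 mg/kg, solution formulation) were housed in metabolic cages, and urine and feces were collected for up to 48 h. Containers and cages were rinsed twice with 0.9% saline. Urine and each wash were extracted directly, analysed separately and summed. Feces were homogenized in PBS (5 ml/g), extracted with acetonitrile and measured by HPLC. Results were expressed as % of dose.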

[5] = Stability of ML-970 in mouse plasma; assay type: in vitro ADME; details: for compound remaining intact: 4°C
Method in brief: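 Mouse plasma was spiked with 1 or 10 μM test compound. Samples were held at 37°C in a water bath (sampled at 5, 10, 20, 30 and 60 min and at 2, 4 and 8 h), at 4°C (0.5–24 h) or at −80°C (1, 2 and 4 weeks). Each sample was extracted and measured by HPLC-UV at 308 nm. Remaining amount was expressed as % of the starting concentration versus time.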

[6] = in vitro assays and xenograft studies; cited from earlier work
[7] = Preliminary pharmacokinetics; assay type: in vivo, female Sprague-Dawley rats; details: rats, oral 2.5 vs 5 mg/kg; exception intestine
Method in brief: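 Female Sprague-Dawley rats received oral doses of 2.5 or 5 mg/kg in (PEG400/EtOH/Tween 80 = 6:3:1)/D5W = 1:2, either as a single dose or once daily for 5 days. Plasma was sampled at 1, 6 and 12 h. Lungs, liver, kidneys, small intestine and small-intestine contents were collected at 12 h on days 1 and 5. Tissues were homogenized in PBS, extracted with acetonitrile and analysed by HPLC.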

six different cell lines = details: cited from earlier work
[8] = S9 metabolism, mouse hepatic S9 fractions; assay type: in vitro ADME; details: mouse S9 1 mg/ml, 10 μM, within an hour of incubation, 37°C
NCI60 = details: read-out: average GI50; NCI60 screening, cytotoxic activity; cited from earlier work
[9] = Pharmacokinetic and tissue distribution studies in CD-1 mice; assay type: in vivo, female CD-1 mice
[10] = system: xenograft models of glioma (SF295), lung (H522), breast (MDA-MB-435), ovarian (OVCAR-3) cancers; details: SF295, H522, MDA-MB-435, OVCAR-3 xenografts; cited from earlier work
[11] = system: MDA-MB-435 breast cancer xenograft; details: oral doses 70-280 mg/kg and i.v. dose 10 mg/kg; cited from earlier work
[12] = Urinary and fecal excretion, higher dose in CD-1 mice; assay type: in vivo; details: 40 mg/kg i.v.
[13] = nude mice, 0.05% Tween 80/Saline, i.p., 15 mg/kg, plasma
[14] = nude mice, 0.05% Tween 80/Saline, p.o., 100 mg/kg, plasma
[15] = nude mice, PEG400/EtOH/Tween 80/D5W, i.p., 50 mg/kg, plasma
[16] = nude mice, PEG400/EtOH/Tween 80/D5W, i.v., 20 mg/kg, plasma
[17] = nude mice, PEG400/EtOH/Tween 80/D5W, p.o., 100 mg/kg, plasma
[18] = CD-1 mice, PEG400/EtOH/Tween 80/D5W, i.v., 2.5 mg/kg, plasma
[19] = CD-1 mice, PEG400/EtOH/Tween 80/D5W, p.o., 2.5 mg/kg, plasma
[20] = CD-1 mice, PEG400/EtOH/Tween 80/D5W, p.o., 5 mg/kg, plasma

COc1cc2cc(C(=O)Nc3cc(N)c4ccccc4c3CCCl)[nH]c2c(OC)c1OC [ML-970]
loss of parent compound with S9 enzymes [1]: no significant loss of the parent compound
binding to plasma proteins (mouse plasma proteins; 0.1 μM): 87.57%
binding to plasma proteins (mouse plasma proteins; 1.0 μM): 89.31%
binding to plasma proteins (mouse plasma proteins; 10.0 μM): 90.89%
toxicity observed in pharmacokinetic studies ([2]; doses from 10 to 100 mg/kg, soluble and suspension formulations): did not observe any toxicity
AUC0~∞ [2, 13]: 5350 ng·h/mL
CL or CL/F [2, 13]: 2.67 mL/g/h
Cmax [2, 13]: 1160 ng/mL
MRT [2, 13]: 6.21 h
T1/2 [2, 13]: 6.14 h
Tmax [2, 13]: 1 h
AUC0~∞ [2, 14]: 11520 ng·h/mL
CL or CL/F [2, 14]: 8.07 mL/g/h
Cmax [2, 14]: 1520 ng/mL
MRT [2, 14]: 8.1 h
T1/2 [2, 14]: 6.73 h
Tmax [2, 14]: 1 h
intact compound in plasma ([2]; nude mice, 8 h after i.v. 20 mg/kg): still detectable
intact compound in plasma ([2]; nude mice, 24 h after i.p. 50 mg/kg): could still be detected
intact compound in plasma ([2]; nude mice, 24 h after p.o. 100 mg/kg): could still be detected
AUC0~∞ [2, 15]: 42110 ng·h/mL
CL or CL/F [2, 15]: 1.19 mL/g/h
Cmax [2, 15]: 20390 ng/mL
MRT [2, 15]: 2.5 h
T1/2 [2, 15]: 4.58 h
Tmax [2, 15]: 0.17 h
AUC0~∞ [2, 16]: 14890 ng·h/mL
CL or CL/F [2, 16]: 1.35 mL/g/h
Cmax [2, 16]: 22350 ng/mL
MRT [2, 16]: 0.87 h
T1/2 [2, 16]: 0.78 h
Tmax [2, 16]: 0 h
Vss [2, 16]: 1.18 mL/g
F^oral ([2]; nude mice, PEG400/EtOH/Tween 80/D5W, p.o., 100 mg/kg): 0.53
AUC0~∞ [2, 17]: 39630 ng·h/mL
CL or CL/F [2, 17]: 2.52 mL/g/h
Cmax [2, 17]: 18930 ng/mL
MRT [2, 17]: 2.82 h
T1/2 [2, 17]: 4.26 h
Tmax [2, 17]: 0.5 h
time to highest plasma concentration ([2]; nude mice, i.p. 50 mg/kg): 10 min
time to highest plasma concentration ([2]; nude mice, oral gavage 100 mg/kg): 30 min
loss of parent compound with S9 enzymes [3]: no significant loss of the parent compound
compound excreted in feces [4]: 1.14%
compound excreted in urine [4]: less than 0.5%
compound remaining intact ([5]; 24-h storage (summary)): approximately 90%
compound remaining intact ([5]; 24 h, 1 μM): 88.6%
compound remaining intact ([5]; 24 h, 10 μM): 92.4%
compound remaining ([5]; 37°C, 8-h incubation, both 1 and 10 μM (summary)): approximately 70%
compound remaining ([5]; 37°C, 8 h, 1 μM): 70.9%
compound remaining ([5]; 37°C, 8 h, 10 μM): 70.2%
compound remaining ([5]; −80°C, 4 weeks, 1 μM): 87.5%
compound remaining ([5]; −80°C, 4 weeks, 10 μM): 89.8%
degradation on storage ([5]; −80°C, a week of storage): no significant degradation
liver and bone marrow toxicity compared with other CC-1065 analogs [6]: decreased liver and bone marrow toxicity
tissue concentrations between two doses [7]: no significant difference
cell lines killed in hollow fiber assay (six different cell lines): efficiently killing six different cell lines
hollow fiber assay total score (six different cell lines): 54 points
loss of parent compound with S9 enzymes [8]: no significant loss of the parent compound
GI50 (NCI60): 34 nM
AUC0~∞ [9, 18]: 1960 ng·h/mL
CL or CL/F [9, 18]: 1.27 mL/g/h
Cmax [9, 18]: 4340 ng/mL
MRT [9, 18]: 2.76 h
T1/2 [9, 18]: 0.31 h
Tmax [9, 18]: 0 h
Vss [9, 18]: 3.52 mL/g
F^oral ([9]; CD-1 mice, PEG400/EtOH/Tween 80/D5W, p.o., 2.5 mg/kg): 0.43
AUC0~∞ [9, 19]: 850 ng·h/mL
CL or CL/F [9, 19]: 2.61 mL/g/h
Cmax [9, 19]: 550 ng/mL
MRT [9, 19]: 8.28 h
T1/2 [9, 19]: 10.73 h
Tmax [9, 19]: 0.08 h
F^oral ([9]; CD-1 mice, PEG400/EtOH/Tween 80/D5W, p.o., 5 mg/kg): 0.44
AUC0~∞ [9, 20]: 1730 ng·h/mL
CL or CL/F [9, 20]: 3.22 mL/g/h
Cmax [9, 20]: 990 ng/mL
MRT [9, 20]: 1.8 h
T1/2 [9, 20]: 2.97 h
Tmax [9, 20]: 0.5 h
tissue distribution ([9]; mice, i.v. 2.5 mg/kg and p.o. 2.5 mg/kg, levels stayed relatively high for at least 24 h): high levels of ML-970 in the liver, gallbladder, and small intestine
antitumor effects in xenograft models [10]: significant antitumor effects in all of the models
tumor growth [11]: inhibited tumor growth
weight loss (index for host toxicity) [11]: no weight loss
compound excreted in urine ([12]; 48 h after treatment): about 1%
parental compound excreted in feces ([12]; first 8 h): less than 0.1%
